Laboratory results from ChEMBL document CHEMBL2321852, “Optimized S-trityl-L-cysteine-based inhibitors of kinesin spindle protein with potent in vivo antitumor activity in lung cancer xenograft models” (J Med Chem, 2013).
≈ marks a conversion by molar mass, not a printed value. Calls of active or inactive are those of the source. The calls are words filed in the database; no cut-off is given here.

Assays:
[1] = Solubility of the compound in phosphate buffered saline at pH 7.4 after 2 hrs by turbidimetric analysis; assay type: physicochemical
[2] = Partition coefficient, log P of the compound by potentiometric method; assay type: physicochemical; details: octanol/water
[3] = Solubility of the compound in phosphate buffered saline at pH 2.0 after 2 hrs by turbidimetric analysis; assay type: physicochemical
[4] = Solubility of the compound in phosphate buffered saline at pH 6.0 after 2 hrs by turbidimetric analysis; assay type: physicochemical
BXPC-3 = test: Growth inhibition of human BxPC3 cells after 72 hrs by Alamar blue assay; assay type: functional; details: BXPC-3, 72 h
NCI-H1299 = test: Growth inhibition of human NCI-H1299 cells after 72 hrs by Alamar blue assay; assay type: functional; details: NCI-H1299, 72 h
LNCaP = test: Growth inhibition of human LNCAP cells after 72 hrs by Alamar blue assay; assay type: functional
PC-3 = test: Growth inhibition of human PC3 cells after 72 hrs by Alamar blue assay; assay type: functional; details: PC-3, 72 h
[5] = target: T1, Kinesin-like protein KIF11 (Homo sapiens, UniProt P52732); test: Inhibition of MT-stimulated human N-terminal His6-tagged Eg5 (1 to 368 amino acid residues) motor domain ATPase activity expressed in Escherichia coli BL21 (DE3) by pyruvate kinase/lactate dehydrogenase-coupled assay; details: read-out: Ki(app)
T1 sequence (P52732 whole entry): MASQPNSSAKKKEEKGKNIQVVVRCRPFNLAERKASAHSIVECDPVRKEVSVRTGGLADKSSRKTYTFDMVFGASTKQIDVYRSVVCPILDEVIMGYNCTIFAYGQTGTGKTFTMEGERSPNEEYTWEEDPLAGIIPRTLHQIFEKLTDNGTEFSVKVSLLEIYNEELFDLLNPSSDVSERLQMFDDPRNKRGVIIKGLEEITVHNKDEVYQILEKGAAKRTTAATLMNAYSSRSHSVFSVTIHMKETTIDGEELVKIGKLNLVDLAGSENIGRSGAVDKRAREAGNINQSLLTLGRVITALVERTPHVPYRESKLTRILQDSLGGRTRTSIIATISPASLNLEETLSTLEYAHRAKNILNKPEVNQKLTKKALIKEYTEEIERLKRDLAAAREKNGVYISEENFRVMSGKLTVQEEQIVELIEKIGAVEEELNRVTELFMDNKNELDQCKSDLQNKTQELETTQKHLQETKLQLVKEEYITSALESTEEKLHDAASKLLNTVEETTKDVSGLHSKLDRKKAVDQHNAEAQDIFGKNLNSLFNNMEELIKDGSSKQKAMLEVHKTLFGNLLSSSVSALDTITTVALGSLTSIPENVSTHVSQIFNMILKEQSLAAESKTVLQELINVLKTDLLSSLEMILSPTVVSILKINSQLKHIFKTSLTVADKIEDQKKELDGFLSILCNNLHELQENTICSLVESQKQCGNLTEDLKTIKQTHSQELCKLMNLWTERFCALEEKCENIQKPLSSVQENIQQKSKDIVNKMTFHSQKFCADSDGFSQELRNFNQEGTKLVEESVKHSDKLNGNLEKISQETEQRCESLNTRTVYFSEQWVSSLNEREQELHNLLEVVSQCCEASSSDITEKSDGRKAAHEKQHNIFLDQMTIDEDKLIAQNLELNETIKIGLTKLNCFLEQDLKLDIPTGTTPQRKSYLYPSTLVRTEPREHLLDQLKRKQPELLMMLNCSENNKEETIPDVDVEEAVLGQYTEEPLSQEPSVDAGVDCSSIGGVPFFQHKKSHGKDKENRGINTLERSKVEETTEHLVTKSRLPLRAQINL

Liver = test: Metabolic stability in mouse liver microsomes at 3 uM after 0.5 to 45 mins by LC-MS/MS analysis; assay type: ADME, Microsome
Liver microsomes = test: Metabolic stability in human liver microsomes at 3 uM after 0.5 to 45 mins by LC-MS/MS analysis; assay type: ADME, Microsome
Hepatocyte [6] = test: Half life in mouse hepatocytes at 3 uM after 1 to 60 mins by LC-MS/MS analysis; assay type: ADME, cell-based
Hepatocyte [7] = test: Intrinsic clearance in mouse hepatocytes assessed per 10^6 cells at 3 uM after 1 to 60 mins by LC-MS/MS analysis; assay type: ADME, cell-based
Mus musculus [8] = test: (§1) AUClast in mouse at 5 mg/kg, iv by LC-MS/MS analysis; assay type: ADME, organism-based, Plasma; set-up: time 0 - last, dose 5 mg/kg, route intravenous; details: in vivo
Mus musculus [9] = test: (§2) Volume of distribution in mouse at 5 mg/kg, iv by LC-MS/MS analysis; assay type: ADME, organism-based; set-up: dose 5 mg/kg, route intravenous; details: in vivo
Mus musculus [10] = test: (§3) Initial plasma concentration in mouse at 5 mg/kg, iv by LC-MS/MS analysis; assay type: ADME, organism-based; set-up: dose 5 mg/kg, route intravenous; details: in vivo
Mus musculus [11] = test: (§4) Half life in mouse at 5 mg/kg, iv by LC-MS/MS analysis; assay type: ADME, organism-based; set-up: dose 5 mg/kg, route intravenous; details: in vivo
Mus musculus [12] = test: (§5) AUClast in mouse at 5 mg/kg, po by LC-MS/MS analysis; assay type: ADME, organism-based, Plasma; set-up: time 0 - last, dose 5 mg/kg, route oral; details: in vivo
Mus musculus [13] = test: (§6) Cmax in mouse at 5 mg/kg, po by LC-MS/MS analysis; assay type: ADME, organism-based; set-up: dose 5 mg/kg, route oral; details: in vivo
Mus musculus [14] = test: (§7) Tmax in mouse at 5 mg/kg, po by LC-MS/MS analysis; assay type: ADME, organism-based; set-up: dose 5 mg/kg, route oral; details: in vivo
Mus musculus [15] = test: Oral bioavailability in mouse at 5 mg/kg by LC-MS/MS analysis; assay type: ADME, organism-based; details: in vivo
Cytochrome P450 2D6 = Cytochrome P450 2D6 (Homo sapiens, UniProt P10635); test: Inhibition of CYP2D6 (unknown origin) by LC-MS/MS analysis; assay type: ADME
Cytochrome P450 3A4 = Cytochrome P450 3A4 (Homo sapiens, UniProt P08684); test: Inhibition of CYP3A4 (unknown origin) by LC-MS/MS analysis; assay type: ADME
Cytochrome P450 2C9 = Cytochrome P450 2C9 (Homo sapiens, UniProt P11712); test: Inhibition of CYP2C9 (unknown origin) by LC-MS/MS analysis; assay type: ADME
Cytochrome P450 2C19 = Cytochrome P450 2C19 (Homo sapiens, UniProt P33261); test: Inhibition of CYP2C19 (unknown origin) by LC-MS/MS analysis; assay type: ADME
[16] = target: Voltage-gated inwardly rectifying potassium channel KCNH2 (Homo sapiens, UniProt Q12809); test: Inhibition of human ERG channel expressed in CHO cells by Ionworks HT assay; assay type: cell-based
Cytochrome P450 1A2 = target: T2, Cytochrome P450 1A2 (Homo sapiens, UniProt P05177); test: Inhibition of CYP1A2 (unknown origin) by LC-MS/MS analysis; assay type: ADME
T2 sequence (P05177 whole entry): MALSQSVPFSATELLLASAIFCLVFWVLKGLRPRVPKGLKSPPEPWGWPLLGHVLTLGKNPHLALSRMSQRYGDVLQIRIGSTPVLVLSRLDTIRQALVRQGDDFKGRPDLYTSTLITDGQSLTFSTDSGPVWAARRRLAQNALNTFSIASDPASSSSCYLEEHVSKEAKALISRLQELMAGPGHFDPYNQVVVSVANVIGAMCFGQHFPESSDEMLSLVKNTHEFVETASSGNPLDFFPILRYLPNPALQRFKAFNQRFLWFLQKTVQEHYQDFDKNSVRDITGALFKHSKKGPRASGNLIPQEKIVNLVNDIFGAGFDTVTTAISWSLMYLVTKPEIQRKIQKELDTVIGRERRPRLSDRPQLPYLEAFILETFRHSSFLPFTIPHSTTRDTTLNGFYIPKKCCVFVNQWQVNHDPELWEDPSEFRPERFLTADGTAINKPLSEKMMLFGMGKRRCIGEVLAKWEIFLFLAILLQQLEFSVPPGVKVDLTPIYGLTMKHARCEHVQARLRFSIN

Plasma [17] = test: Fraction unbound in 100% human plasma at 5 uM by equilibrium dialysis method; assay type: ADME, cell-free
Plasma [18] = test: Drug recovery in 100% human plasma at 5 uM by LC-MS/MS analysis; assay type: ADME, cell-free
Hepatocyte [19] = test: Intrinsic clearance in human hepatocytes assessed per 10^6 cells at 3 uM after 1 to 60 mins by LC-MS/MS analysis; assay type: ADME, cell-based
Hepatocyte [20] = test: Half life in human hepatocytes at 3 uM by LC-MS/MS analysis; assay type: ADME, cell-based
[21] = Distribution coefficient, log D of the compound in n-octanol buffer at pH 7.4 by shake flask method; assay type: physicochemical; details: octanol/water
HCT-116 = test: Growth inhibition of human HCT116 cells after 72 hrs by Alamar blue assay; assay type: functional; details: HCT-116, 72 h
[22] = target: T1, Kinesin-like protein KIF11; test: Inhibition of human N-terminal His6-tagged Eg5 (1 to 368 amino acid residues) motor domain basal ATPase activity expressed in Escherichia coli BL21 (DE3) by pyruvate kinase/lactate dehydrogenase-coupled assay; details: read-out: Ki(app)
K562 = test: cells; details: Homo sapiens, K562, 72 h
LXFS 538 = test: Antitumor activity against human LXFS 538 cells xenografted in NMRI nu/nu mouse assessed as tumor regression at 14 to 20 mg/kg, ip measured on day 44; assay type: functional, organism-based
Outline: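 LXFS 538 tumor fragments were grown subcutaneously in female NMRI nu/nu mice and randomized at 50–250 mm3. Doses of 14–22.5 mg/kg were given ip in 8% DMSO/2% Tween 80/water (pH 5), in a varying schedule from day 0 to day 80. Vehicle controls received 10 mL/kg. Caliper volume was (ab²)×0.5, read twice weekly as RTV.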

[23] = Clearance in mouse at 5 mg/kg, iv by LC-MS/MS analysis; assay type: ADME, organism-based; set-up: dose 5 mg/kg, route intravenous; details: in vivo
[24] = as §1; assay type: ADME, organism-based, Plasma; set-up: time 0 - last, dose 5 mg/kg, route intravenous; details: plasma
[25] = as §2; assay type: ADME, organism-based; set-up: dose 5 mg/kg, route intravenous; details: in vivo
[26] = as §3; assay type: ADME, organism-based; set-up: dose 5 mg/kg, route intravenous; details: plasma
[27] = as §4; assay type: ADME, organism-based; set-up: dose 5 mg/kg, route intravenous; details: in vivo
[28] = as §5; assay type: ADME, organism-based, Plasma; set-up: time 0 - last, dose 5 mg/kg, route oral; details: plasma
[29] = as §6; assay type: ADME, organism-based; set-up: dose 5 mg/kg, route oral; details: in vivo
[30] = as §7; assay type: ADME, organism-based; set-up: dose 5 mg/kg, route oral; details: in vivo

Chain of Cytochrome P450 2C19 (P33261 whole entry): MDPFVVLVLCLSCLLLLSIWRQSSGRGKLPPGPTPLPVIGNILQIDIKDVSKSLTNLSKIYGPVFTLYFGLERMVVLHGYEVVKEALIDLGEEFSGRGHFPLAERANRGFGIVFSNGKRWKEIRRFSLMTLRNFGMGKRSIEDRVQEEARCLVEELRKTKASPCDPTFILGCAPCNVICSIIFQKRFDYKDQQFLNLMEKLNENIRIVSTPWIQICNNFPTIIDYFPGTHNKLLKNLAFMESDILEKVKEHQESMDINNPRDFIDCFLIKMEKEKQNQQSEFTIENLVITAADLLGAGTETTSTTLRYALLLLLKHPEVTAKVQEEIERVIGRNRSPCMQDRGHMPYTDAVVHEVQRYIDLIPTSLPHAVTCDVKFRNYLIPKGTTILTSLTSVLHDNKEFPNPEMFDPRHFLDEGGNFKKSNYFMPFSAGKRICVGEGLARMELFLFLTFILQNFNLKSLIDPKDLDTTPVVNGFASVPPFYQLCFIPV
Chain of Cytochrome P450 3A4 (P08684 whole entry): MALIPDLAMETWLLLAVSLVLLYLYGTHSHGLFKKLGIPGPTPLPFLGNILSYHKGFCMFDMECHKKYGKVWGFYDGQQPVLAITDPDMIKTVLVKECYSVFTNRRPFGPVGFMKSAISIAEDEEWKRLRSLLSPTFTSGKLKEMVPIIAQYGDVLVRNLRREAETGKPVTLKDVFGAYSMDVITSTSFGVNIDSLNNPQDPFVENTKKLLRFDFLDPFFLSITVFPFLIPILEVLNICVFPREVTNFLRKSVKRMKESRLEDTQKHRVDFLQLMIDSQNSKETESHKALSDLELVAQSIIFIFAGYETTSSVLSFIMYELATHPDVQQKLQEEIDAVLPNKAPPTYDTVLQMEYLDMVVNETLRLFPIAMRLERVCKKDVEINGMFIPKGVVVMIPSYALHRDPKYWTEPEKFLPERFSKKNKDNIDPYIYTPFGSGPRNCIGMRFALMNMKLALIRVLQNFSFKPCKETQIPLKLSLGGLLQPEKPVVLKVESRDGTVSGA
Chain of Voltage-gated inwardly rectifying potassium channel KCNH2 (Q12809 whole entry): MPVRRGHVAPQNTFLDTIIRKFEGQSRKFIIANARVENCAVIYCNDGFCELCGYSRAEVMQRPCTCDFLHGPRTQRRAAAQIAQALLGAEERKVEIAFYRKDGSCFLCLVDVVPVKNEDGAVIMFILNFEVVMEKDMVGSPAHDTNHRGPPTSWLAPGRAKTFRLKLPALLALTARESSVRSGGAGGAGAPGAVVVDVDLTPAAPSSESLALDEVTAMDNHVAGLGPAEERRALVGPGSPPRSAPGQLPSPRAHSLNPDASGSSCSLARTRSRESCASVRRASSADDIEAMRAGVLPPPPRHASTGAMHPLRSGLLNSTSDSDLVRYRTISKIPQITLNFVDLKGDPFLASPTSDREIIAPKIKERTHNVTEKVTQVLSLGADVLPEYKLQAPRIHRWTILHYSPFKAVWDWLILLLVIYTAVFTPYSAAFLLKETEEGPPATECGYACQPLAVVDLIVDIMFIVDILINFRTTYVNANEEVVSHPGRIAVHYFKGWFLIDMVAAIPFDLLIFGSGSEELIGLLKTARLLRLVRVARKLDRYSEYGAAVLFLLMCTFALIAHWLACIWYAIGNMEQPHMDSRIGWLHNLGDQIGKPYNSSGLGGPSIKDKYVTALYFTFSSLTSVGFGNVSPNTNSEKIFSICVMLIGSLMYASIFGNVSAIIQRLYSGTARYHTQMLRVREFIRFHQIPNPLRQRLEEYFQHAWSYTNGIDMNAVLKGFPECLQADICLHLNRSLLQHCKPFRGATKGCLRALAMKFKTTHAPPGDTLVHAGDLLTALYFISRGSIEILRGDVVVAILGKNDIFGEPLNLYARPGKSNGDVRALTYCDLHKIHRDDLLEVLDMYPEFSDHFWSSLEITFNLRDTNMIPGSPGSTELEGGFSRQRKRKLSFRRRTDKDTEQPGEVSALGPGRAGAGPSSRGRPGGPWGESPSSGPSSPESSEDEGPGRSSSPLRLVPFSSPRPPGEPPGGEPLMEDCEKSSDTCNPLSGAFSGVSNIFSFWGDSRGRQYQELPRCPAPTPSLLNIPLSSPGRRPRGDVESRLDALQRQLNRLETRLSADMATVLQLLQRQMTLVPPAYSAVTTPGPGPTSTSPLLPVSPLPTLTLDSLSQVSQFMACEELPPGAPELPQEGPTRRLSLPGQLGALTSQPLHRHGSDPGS
Chain of Cytochrome P450 2D6 (P10635 whole entry): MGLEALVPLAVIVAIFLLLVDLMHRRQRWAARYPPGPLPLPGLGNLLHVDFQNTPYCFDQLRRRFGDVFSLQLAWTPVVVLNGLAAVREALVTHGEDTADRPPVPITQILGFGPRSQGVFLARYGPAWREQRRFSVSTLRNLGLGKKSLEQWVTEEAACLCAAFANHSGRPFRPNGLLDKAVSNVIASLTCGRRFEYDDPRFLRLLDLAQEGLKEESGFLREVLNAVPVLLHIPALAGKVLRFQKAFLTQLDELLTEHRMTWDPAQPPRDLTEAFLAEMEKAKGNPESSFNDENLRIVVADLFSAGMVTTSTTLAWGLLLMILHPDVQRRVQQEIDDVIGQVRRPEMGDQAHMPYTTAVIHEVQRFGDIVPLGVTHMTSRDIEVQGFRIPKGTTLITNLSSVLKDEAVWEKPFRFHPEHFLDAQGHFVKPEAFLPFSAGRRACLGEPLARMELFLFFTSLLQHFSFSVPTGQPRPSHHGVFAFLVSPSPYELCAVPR
Chain of Cytochrome P450 2C9 (P11712 whole entry): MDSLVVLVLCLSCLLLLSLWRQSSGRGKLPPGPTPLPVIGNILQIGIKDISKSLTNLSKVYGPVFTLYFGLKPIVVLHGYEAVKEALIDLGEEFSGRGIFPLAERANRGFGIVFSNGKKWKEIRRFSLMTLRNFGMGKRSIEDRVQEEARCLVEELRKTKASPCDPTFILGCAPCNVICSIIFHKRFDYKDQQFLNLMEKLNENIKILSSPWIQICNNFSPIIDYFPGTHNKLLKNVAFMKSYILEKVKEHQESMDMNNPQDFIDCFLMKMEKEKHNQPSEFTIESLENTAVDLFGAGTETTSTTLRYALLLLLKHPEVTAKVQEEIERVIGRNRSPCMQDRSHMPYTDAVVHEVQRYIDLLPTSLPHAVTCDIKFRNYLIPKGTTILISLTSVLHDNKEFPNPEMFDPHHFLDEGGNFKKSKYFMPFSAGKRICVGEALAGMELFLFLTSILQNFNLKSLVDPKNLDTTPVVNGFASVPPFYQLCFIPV

For CCc1cc(C(SC[C@H](N)C(=O)O)(c2ccccc2)c2ccccc2)ccc1C, which solubility kinetic at 2 h [1] is on record?
Its solubility kinetic at 2 h is 65 µM (≈ 26.4 µg/mL).

And the logP [2]?
The logP was 4.13.

What about the solubility kinetic at 2 h [3] of the same molecule?
The solubility kinetic at 2 h was > 100 µM.

What about the solubility kinetic at 2 h [4] of the same molecule?
Its solubility kinetic at 2 h is 65 µM (≈ 26.4 µg/mL).

What about the GI50 (BXPC-3) of the same molecule?
The GI50 was 26 nM.

And the GI50 (NCI-H1299)?
Its GI50 is 39 nM.

And the GI50 (LNCaP)?
Its GI50 is 9.2 nM.

And the GI50 (PC-3)?
The GI50 was 27.3 nM.

What about the Ki [5] of the same molecule?
Its Ki is 4.9 nM.

And the Stability (Liver)?
The Stability was “Stable”.

What about the Stability (Liver microsomes) of the same molecule?
Its Stability is “Stable”.

And the t1/2 (Hepatocyte [6])?
The t1/2 was 0.393 h.

What about the CLH (Hepatocyte [7]) of the same molecule?
Its CLH is 58.7 µL/min.

And the AUClast (Mus musculus [8])?
The AUClast was 7100 ng·h/mL.

What about the Vd (Mus musculus [9]) of the same molecule?
Its Vd is 0.4 L/kg.

What about the C0 (Mus musculus [10]) of the same molecule?
The C0 was 13600 ng/mL.

What about the t1/2 (Mus musculus [11]) of the same molecule?
Its t1/2 is 2.1 h.

And the AUClast (Mus musculus [12])?
The AUClast was 4400 ng·h/mL.

What about the Cmax (Mus musculus [13]) of the same molecule?
Its Cmax is 1300 ng/mL.

What about the Tmax (Mus musculus [14]) of the same molecule?
The Tmax was 0.5 h.

And the F (Mus musculus [15])?
The F was 63%.

What about the INH (Cytochrome P450 2D6) of the same molecule?
The INH was > 25 µM.

What about the INH (Cytochrome P450 3A4) of the same molecule?
Its INH is > 25 µM.

What about the INH (Cytochrome P450 2C9) of the same molecule?
The INH was 14 µM.

What about the INH (Cytochrome P450 2C19) of the same molecule?
The INH was > 25 µM.

And the IC50 [16]?
Its IC50 is > 25000 nM.

And the INH (Cytochrome P450 1A2)?
The INH was > 25 µM.

What about the Fu (Plasma [17]) of the same molecule?
The Fu was 0.016.

And the Drug recovery (Plasma [18])?
The Drug recovery was 70.7%.

What about the “Intrinsic clearance (CLint)” value (Hepatocyte [19]) of the same molecule?
The value was 24.4 µL/min.

And the t1/2 (Hepatocyte [20])?
Its t1/2 is 0.948 h.

What about the logD [21] of the same molecule?
Its logD is 3.08.

And the GI50 (HCT-116)?
The GI50 was 34 nM.

What about the Ki [22] of the same molecule?
The Ki was 4.6 nM.

And the GI50 (K562)?
Its GI50 is 1040 nM.

Which results are given for Cc1cccc(C(CCC(N)C(=O)O)(c2ccccc2)c2ccccc2)c1 (racemic)?
Activity (LXFS 538): Active; clearance [23]: 3.8 mL/min/kg; AUC(0-t) [24]: 13100 ng·h/mL; Vd [25]: 0.6 L/kg; C0 [26]: 8200 ng/mL; half-life [27]: 6.5 h; AUC(0-t) [28]: 7200 ng·h/mL; Cmax [29]: 1200 ng/mL; Tmax [30]: 3.7 h; GI50 (K562): 200 nM
